What was measured:
Assay type in all cases: functional
Rattus norvegicus [1] = assay: Antiinflammatory activity against D-adjuvant arthritis in uninjected rat paw at the dose of 200 mg/kg by oral administration
Rattus norvegicus [2] = assay: Antiinflammatory activity against D-adjuvant arthritis in injected rat paw at the dose of 200 mg/kg by oral administration
Rattus norvegicus [3] = species on record: Rattus norvegicus; assay: Antiinflammatory activity in D-adjuvant induced arthritis in rat measured by the change in body weight; design: concentration or dose not given beside the values
Rattus norvegicus [4] = assay: Antiinflammatory activity against carrageenan induced rat paw edema (CPE), dosed orally
Summary of the method: (§1)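 Male Sprague–Dawley rats (150 ± 10 g), five per group. Compound or vehicle given orally in 0.5% methylcellulose 1 h before subplantar injection of 0.1 mL 1% carrageenan in saline into the right hind paw. Paw volume measured by mercury displacement before dosing and 3 h after carrageenan; the difference is the edema volume. ANOVA with Dunnett's t test.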

Rattus norvegicus [5] = assay: Antiinflammatory activity against D-adjuvant arthritis in injected rat paw at the dose of 50 mg/kg by oral administration
Rattus norvegicus [6] = assay: Antiinflammatory activity against D-adjuvant arthritis in uninjected rat paw at the dose of 50 mg/kg by oral administration
Summary of the method: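 Rat developing adjuvant arthritis screen with oral dosing on a prophylactic protocol. Percent change in body weight versus untreated animals was recorded as a preliminary toxicity sign. Significance was assessed against controls by two-tailed Student's t test, p < 0.05.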

Rattus norvegicus [7] = assay: Antiinflammatory activity against D-adjuvant arthritis in uninjected rat paw at the dose of 100 mg/kg by oral administration
Rattus norvegicus [8] = assay: Antiinflammatory activity against D-adjuvant arthritis in injected rat paw at the dose of 100 mg/kg by oral administration
Rattus norvegicus [9] = assay: Antiinflammatory activity dosed orally against D-adjuvant arthritis in rat.
Rattus norvegicus [10] = assay: Antiinflammatory activity dosed orally against carrageenan induced rat paw edema(CPE); summary of the method: as §1
Rattus norvegicus [11] = assay: Antiinflammatory activity against D-adjuvant arthritis in uninjected rat paw at the dose of 10 mg/kg by oral administration
Rattus norvegicus [12] = assay: Antiinflammatory activity against D-adjuvant arthritis in injected rat paw at the dose of 10 mg/kg by oral administration
Rattus norvegicus [13] = assay: Antiinflammatory activity against D-adjuvant arthritis in injected rat paw at the dose of 25 mg/kg by oral administration
Rattus norvegicus [14] = assay: Antiinflammatory activity against D-adjuvant arthritis in uninjected rat paw at the dose of 25 mg/kg by oral administration

Row | Structure (SMILES) | Activity (Rattus norvegicus [3]) [%] | Inhibition (Rattus norvegicus [4]) [%] | inhibition in vivo at 50 mg/kg (Rattus norvegicus [5]) [%] | inhibition in vivo at 50 mg/kg (Rattus norvegicus [6]) [%] | other results
1 | Nc1nc2c(Br)c3nc(N)sc3cc2s1 | 10 | 33 | – | – | inhibition in vivo at 200 mg/kg (Rattus norvegicus [1]): 37%; inhibition in vivo at 200 mg/kg (Rattus norvegicus [2]): 47%
2 | CCC1CCCCN1CC(=O)Nc1nc2cc3nc(NC(=O)CN4CCCCC4CC)sc3cc2s1 (configuration not stated) | -1 | 12 | – | – | inhibition in vivo at 200 mg/kg (Rattus norvegicus [1]): 65%; inhibition in vivo at 200 mg/kg (Rattus norvegicus [2]): 34%
3 | O=C(CN1CCSCC1)Nc1nc2cc3nc(NC(=O)CN4CCSCC4)sc3cc2s1 | 6 | 7 | – | – | inhibition in vivo at 200 mg/kg (Rattus norvegicus [1]): 43%; inhibition in vivo at 200 mg/kg (Rattus norvegicus [2]): 0%
4 | CC(C)N(CC(=O)Nc1nc2cc3nc(NC(=O)CN(C(C)C)C(C)C)sc3cc2s1)C(C)C | -5 | 0 | 0 | 0 | –
5 | Nc1nc2c(Cl)c3nc(N)sc3c(C(F)(F)F)c2s1 | 3 | 13 | – | – | inhibition in vivo at 200 mg/kg (Rattus norvegicus [1]): 12%; inhibition in vivo at 200 mg/kg (Rattus norvegicus [2]): 0%
6 | CCN(CC)CC(=O)Nc1nc2c(cc(Cl)c3nc(NC(=O)CN(CC)CC)sc32)s1 | -58 | 35 | – | – | inhibition in vivo at 100 mg/kg (Rattus norvegicus [7]): 62%; inhibition in vivo at 100 mg/kg (Rattus norvegicus [8]): 0%
7 | CCN(CC)CCC(=O)Nc1nc2cc3nc(NC(=O)CCN(CC)CC)sc3cc2s1 | – | – | 29 | 48 | Body weight change (Rattus norvegicus [9]): -5%; Inhibition (Rattus norvegicus [10]): 16%
8 | CC(=O)c1ccc(N2CCN(CC(=O)Nc3nc4cc5nc(NC(=O)CN6CCN(c7ccc(C(C)=O)cc7)CC6)sc5cc4s3)CC2)cc1 | -7 | 40 | 0 | 0 | –
9 | O=C(CN1CCSC1)Nc1nc2cc3nc(NC(=O)CN4CCSC4)sc3cc2s1 | 11 | 11 | 26 | 27 | –
10 | CCOCCN(CCOCC)CC(=O)Nc1nc2cc3nc(NC(=O)CN(CCOCC)CCOCC)sc3cc2s1 | 0 | 0 | 16 | 21 | –
11 | O=C(CN1CCN(c2ccccn2)CC1)Nc1nc2cc3nc(NC(=O)CN4CCN(c5ccccn5)CC4)sc3cc2s1 | -2 | 9 | 0 | 16 | –
12 | CCOC(=O)c1c2nc(NC(=O)CN(CC)CC)sc2cc2sc(NC(=O)CN(CC)CC)nc12 | -9 | 32 | 7 | 0 | –
13 | CCN(CC)CC(=O)Nc1nc2cc3nc(NC(=O)CN(CC)CC)sc3c([N+](=O)[O-])c2s1 | -16 | 23 | 11 | 12 | –
14 | CC1CCCN(CC(=O)Nc2nc3cc4nc(NC(=O)CN5CCCC(C)C5)sc4cc3s2)C1 (configuration not stated) | 6 | 19 | – | – | inhibition in vivo at 200 mg/kg (Rattus norvegicus [1]): 63%; inhibition in vivo at 200 mg/kg (Rattus norvegicus [2]): 34%
15 | CCOC(=O)CN1CCN(CC(=O)Nc2nc3cc4nc(NC(=O)CN5CCN(CC(=O)OCC)CC5)sc4cc3s2)CC1 | -11 | 14 | 0 | 0 | –
16 | CCN(CC)CCNc1nc2cc3nc(NCCN(CC)CC)sc3cc2s1 | 3 | 14 | – | – | inhibition in vivo at 100 mg/kg (Rattus norvegicus [7]): 0%; inhibition in vivo at 100 mg/kg (Rattus norvegicus [8]): 33%
17 | CCN(CC)CC(=O)N(CC)c1nc2cc3nc(N(CC)C(=O)CN(CC)CC)sc3cc2s1 | -4 | 18 | 14 | 0 | –
18 | O=C(O)CNc1nc2cc3nc(NCC(=O)O)sc3cc2s1 | -25 | 2 | – | – | inhibition in vivo at 200 mg/kg (Rattus norvegicus [1]): 2%; inhibition in vivo at 200 mg/kg (Rattus norvegicus [2]): 0%
19 | CCN(CC)CC(=O)Nc1nc2c(C)c3nc(NC(=O)CN(CC)CC)sc3c(Cl)c2s1 | -37 | 18 | 42 | 16 | –
20 | O=C(CN1CCCCC1CC1CCCCC1)Nc1nc2cc3nc(NC(=O)CN4CCCCC4CC4CCCCC4)sc3cc2s1 (configuration not stated) | 1 | 0 | 0 | 0 | –
21 | O=C(CN1CCCC(CO)C1)Nc1nc2cc3nc(NC(=O)CN4CCCC(CO)C4)sc3cc2s1 (configuration not stated) | -4 | 16 | 25 | 47 | –
22 | O=C(CNC1CCCCC1)Nc1nc2cc3nc(NC(=O)CNC4CCCCC4)sc3cc2s1 | 8 | 20 | 3 | 59 | –

Row | Structure (SMILES) | Activity (Rattus norvegicus [3]) [%] | Inhibition (Rattus norvegicus [4]) [%] | inhibition in vivo at 50 mg/kg (Rattus norvegicus [5]) [%] | inhibition in vivo at 50 mg/kg (Rattus norvegicus [6]) [%] | other results
23 | Nc1nc2cc3nc(N)sc3cc2s1 | -20 | 60 | – | – | inhibition in vivo at 100 mg/kg (Rattus norvegicus [7]): 92%; inhibition in vivo at 100 mg/kg (Rattus norvegicus [8]): 79%
24 | CCN(CC)CC(=O)Nc1nc2cc3nc(NC(=O)CN(CC)CC)sc3c(OC)c2s1 | 10 | 17 | 19 | 0 | –
25 | CCN(CC)CC(=O)Nc1nc2c(Cl)c3nc(NC(=O)CN(CC)CC)sc3c(Cl)c2s1 | -33 | 19 | – | – | inhibition in vivo at 10 mg/kg (Rattus norvegicus [11]): 71%; inhibition in vivo at 10 mg/kg (Rattus norvegicus [12]): 30%
26 | CCOC(=O)c1c2sc(NC(=O)CN(CC)CC)nc2c(C)c2nc(NC(=O)CN(CC)CC)sc12 | -12 | 35 | 15 | 50 | –
27 | N#Cc1c2sc(N)nc2c(Cl)c2nc(N)sc12 | 3 | 7 | – | – | inhibition in vivo at 200 mg/kg (Rattus norvegicus [1]): 37%; inhibition in vivo at 200 mg/kg (Rattus norvegicus [2]): 47%
28 | O=C(CN1CCN(c2ccc(F)cc2)CC1)Nc1nc2cc3nc(NC(=O)CN4CCN(c5ccc(F)cc5)CC4)sc3cc2s1 | 12 | 11 | 41 | 79 | –
29 | CCNC(=O)Nc1nc2cc3nc(NC(=O)NCC)sc3cc2s1 | -1 | 6 | 0 | 15 | –
30 | CCN(CC)C(=O)CNc1nc2cc3nc(NCC(=O)N(CC)CC)sc3cc2s1 | -18 | 5 | 58 | 55 | –
31 | CC1CC(C)CN(CC(=O)Nc2nc3cc4nc(NC(=O)CN5CC(C)CC(C)C5)sc4cc3s2)C1 (configuration not stated) | -3 | 15 | 29 | 11 | –
32 | CCN(CC)CC(=O)Nc1nc2c(Cl)c3nc(NC(=O)CN(CC)CC)sc3c(-c3ccccc3)c2s1 | -6 | 35 | 13 | 7 | –
33 | CCN(CC)CC(=O)Nc1nc2cc3nc(NC(=O)CCl)sc3cc2s1 | – | – | 38 | 0 | Body weight change (Rattus norvegicus [9]): -16%; Inhibition (Rattus norvegicus [10]): 25%
34 | CCN(CC)CC(=O)Nc1nc2cc3nc(N)sc3cc2s1 | -20 | 13 | 34 | 61 | –
35 | CCOC(=O)N1CCN(CC(=O)Nc2nc3cc4nc(NC(=O)CN5CCN(C(=O)OCC)CC5)sc4cc3s2)CC1.Cl.Cl | -17 | 17 | 26 | 60 | –
36 | CN(CC(=O)Nc1nc2cc3nc(NC(=O)CN(C)C4CCCCC4)sc3cc2s1)C1CCCCC1.Cl.Cl | -4 | 6 | – | – | inhibition in vivo at 100 mg/kg (Rattus norvegicus [7]): 27%; inhibition in vivo at 100 mg/kg (Rattus norvegicus [8]): 32%
37 | CCN(CC)CC(=O)Nc1nc2cc3nc(NC(=O)CN(CC)CC)sc3c(C)c2s1.Cl.Cl | -37 | 8 | 59 | 100 | –
38 | Cl.Cl.O=C(CN1CCCCC1)Nc1nc2cc3nc(NC(=O)CN4CCCCC4)sc3cc2s1 | -6 | 0.8 | – | – | inhibition in vivo at 200 mg/kg (Rattus norvegicus [1]): 79%; inhibition in vivo at 200 mg/kg (Rattus norvegicus [2]): 56%
39 | CCN(CC)CC(=O)Nc1nc2c(C(F)(F)F)c3nc(NC(=O)CN(CC)CC)sc3c(Cl)c2s1.Cl.Cl | -22 | 18 | – | – | inhibition in vivo at 25 mg/kg (Rattus norvegicus [13]): 57%; inhibition in vivo at 25 mg/kg (Rattus norvegicus [14]): 100%
40 | CCN(CC)CC(=O)N(C)c1nc2cc3nc(N(C)C(=O)CN(CC)CC)sc3cc2s1.Cl.Cl | -16 | 16 | 0 | 16 | –
41 | CNc1nc2cc3nc(NC)sc3cc2s1.Cl.Cl | -30 | 24 | – | – | inhibition in vivo at 25 mg/kg (Rattus norvegicus [13]): 71%; inhibition in vivo at 25 mg/kg (Rattus norvegicus [14]): 100%
42 | CCNCC(=O)Nc1nc2cc3nc(NC(=O)CNCC)sc3cc2s1.Cl.Cl | -28 | 21 | – | – | inhibition in vivo at 25 mg/kg (Rattus norvegicus [13]): 79%; inhibition in vivo at 25 mg/kg (Rattus norvegicus [14]): 100%
43 | O=P1(N(CCCl)CCCl)NCCCO1 (configuration not stated) [CYCLOPHOSPHAMIDE ANHYDROUS] | – | – | – | – | inhibition in vivo at 25 mg/kg (Rattus norvegicus [13]): 86%; inhibition in vivo at 25 mg/kg (Rattus norvegicus [14]): 100%; Body weight change (Rattus norvegicus [9]): -19%; Inhibition (Rattus norvegicus [10]): 18%
